Experimental data from paper PMC5035717 (Cell, 2016).
Substitutions are numbered along the chain they refer to. “Also recorded” adds a separate entry of the source. Read-outs that look alike come from different tables or passages of the source. Values belong to the compound of their own block, whether it stands above or below them.

How the values were obtained:
mSmoG115S = mSmoG115S (Mus musculus, UniProt P56726, G115S); experiment: Hh pathway activity by qPCR for Gli1 in Smo-null cells rescued with mSmoG115S; assay type: cell-based
mSmoG115S/E164L = mSmoG115S/E164L (Mus musculus, UniProt P56726, E164L/G115S); assay type: cell-based
[1] = test system: Hh signaling in NIH-3T3 cells; experiment: Synergy with Shh in activating Hh signaling in NIH-3T3 cells; assay type: cell-based, mouse
XSmoG84S ectodomain [2] = biological target: T1, XSmoG84S ectodomain (Xenopus laevis, UniProt Q98SW5, G84S); conditions: read-out: IC50, competition of BODIPY-cyclopamine binding
T1 sequence (Q98SW5 35-189 G84S): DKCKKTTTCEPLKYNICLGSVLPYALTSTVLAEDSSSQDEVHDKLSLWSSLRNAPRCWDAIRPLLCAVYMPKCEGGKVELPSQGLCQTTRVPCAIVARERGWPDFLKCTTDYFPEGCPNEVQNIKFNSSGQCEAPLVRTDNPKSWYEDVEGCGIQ
In short: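 Purified E. coli-expressed Xenopus Smo G84S ectodomain incubated with BODIPY-cyclopamine (5 nM) and varying concentrations of unlabeled competitor for 1 h at room temperature. Fluorescence polarization read on a plate reader and converted to anisotropy. Measured in triplicate; IC50 obtained by fitting competition curves.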

mSmoE164L = mSmoE164L (Mus musculus, UniProt P56726, E164L); experiment: Hh pathway activity by qPCR for Gli1 in Smo-null cells rescued with mSmoE164L; assay type: cell-based
mSmoD99A = mSmoD99A (Mus musculus, UniProt P56726, D99A); experiment: Hh pathway activity by qPCR for Gli1 in Smo-null cells rescued with mSmoD99A; assay type: cell-based
mSmoG115F = mSmoG115F (Mus musculus, UniProt P56726, G115F); experiment: Hh pathway activity by qPCR for Gli1 in Smo-null cells rescued with mSmoG115F; assay type: cell-based
[3] = test system: endogenous Smo in NIH-3T3 cells; experiment: Ciliary recruitment of endogenous Smo in sterol-depleted NIH-3T3 cells; assay type: cell-based; conditions: for Rescue of Smo recruitment to cilia in response to Shh: sterols added back as MCD complexes (100 μM); for Recruitment of endogenous Smo to cilia: agent alone
In short: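 Confluent NIH-3T3 cells starved overnight in DMEM, then sterol-depleted with 1.5% MCD for 30 min. Kept in DMEM with 40 μM pravastatin throughout. Sterols added back 1 h as MCD complexes, then overnight with agents or Shh (conditioned medium from 293T cells expressing human Shh aa 1–197). Stained with anti-acetylated tubulin (1:5000) and anti-mSmo (1 μg/mL final); ciliary Smo intensity quantified automatically.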

wild-type mSmo = wild-type mSmo (Mus musculus, UniProt P56726); assay type: cell-based; conditions: for Effect on Hh pathway activity (Gli1 mRNA): mSmo, irrespective of sterol depletion; for Activation of Hh signaling (in words): wild-type mSmo, sterols delivered as MCD complexes
mSmo = mSmo (Mus musculus, UniProt P56726); experiment: Ciliary localization of mSmo in rescued Smo-null cells; assay type: cell-based; conditions: with or without sterol depletion
In short: (§1)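 Smo-null cells rescued with the mSmo construct, grown on glass coverslips. Confluent cultures starved overnight in DMEM, then sterol-depleted with 1.5% MCD in DMEM for 30 min. Later incubations with agents in DMEM plus 40 μM pravastatin. Immunofluorescence used anti-acetylated tubulin as cilia marker; ciliary Smo intensity quantified by automated image analysis, at least 300 cilia per condition.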

mSmoΔCRD [4] = assay type: cell-based, mouse; conditions: irrespective of sterol depletion
mSmoΔCRD [5] = experiment: Ciliary localization of mSmoΔCRD in rescued Smo-null cells; assay type: cell-based, mouse; conditions: with or without sterol depletion
In short: as §1

XSmoCRD = biological target: T2, XSmoCRD (Xenopus laevis, UniProt Q98SW5); experiment: Fluorescence polarization binding of BODIPY probes to purified XSmoCRD; conditions: XSmoCRD (amino acids 35–154), probe 5 nM
T2 sequence (Q98SW5 35-154): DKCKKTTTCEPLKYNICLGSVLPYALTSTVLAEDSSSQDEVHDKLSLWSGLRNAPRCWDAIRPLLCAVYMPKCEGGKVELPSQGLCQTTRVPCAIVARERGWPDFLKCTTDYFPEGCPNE
In short: (§2)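 Xenopus Smo CRD (aa 35–154) or ectodomain (aa 35–189; wild type or G84S) expressed in E. coli as thioredoxin-His6 fusions. Purified by Ni-NTA, glutathione redox refolding and size exclusion. Increasing protein amounts mixed with BODIPY FL probes (5 nM) in 20 mM HEPES pH 7.5, 100 mM NaCl, 1 h at room temperature. FP converted to anisotropy; triplicate; Kd from curve fitting.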

XSmo ectodomain [6] = biological target: T3, XSmo ectodomain (Xenopus laevis, UniProt Q98SW5); experiment: Fluorescence polarization binding of BODIPY probes to purified XSmo ectodomain; conditions: XSmo ectodomain (amino acids 35–189), probe 5 nM
T3 sequence (Q98SW5 35-189): T1 sequence (Q98SW5 35-189 G84S) with S50G
In short: as §2

XSmo ectodomain [7] = biological target: T3, XSmo ectodomain; assay type: binding
XSmo ectodomain [8] = biological target: T3, XSmo ectodomain; experiment: Circular dichroism; assay type: binding; conditions: small molecule 25 μM; CD signal at 225 nm; protein alone Tm=62.1°C
XSmoG84S ectodomain [9] = biological target: T1, XSmoG84S ectodomain; assay type: binding
In short: as §2

mSmoD477G/E522K = mSmoD477G/E522K (Mus musculus, UniProt P56726, D477G/E522K); experiment: BODIPY-cyclopamine binding to mCherry-tagged mSmoD477G/E522K in 293T cells; conditions: 50 nM
In short: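 mCherry-tagged mutant mSmo transiently expressed in 293T cells. Cells washed into serum-free OptiMEM, then incubated 1 h with BODIPY-cyclopamine, with or without SANT1 competitor (10 μM). Fixed in 3.6% formaldehyde/PBS for 30 min at room temperature and washed with TBST. BODIPY and mCherry signals imaged by epifluorescence microscopy.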

Activation of Hh signaling (in words) (mSmoG115S): reduced
Activation of Hh signaling (in words) (mSmoG115S/E164L): do not respond
IC50 (XSmoG84S ectodomain [2]): 44 µM
Activation of Hh signaling (in words) (mSmoE164L): significantly decreases activation
Activation of Hh signaling (in words) (mSmoD99A): do not respond
Activation of Hh signaling (in words) (mSmoG115F): does not activate
Compound: CCCCCC(C)(O)[C@H]1CC[C@H]2[C@@H]3CC=C4C[C@@H](O)CC[C@]4(C)[C@H]3CC[C@]12C (stereo partly drawn) [20(S)-OHC-Pent]
Synergy with Shh [1]: does not synergize

Activation of Hh signaling (in words) (mSmoG115S): strongly activated
Compound: CC(C)CCC[C@@](C)(O)[C@H]1CC[C@H]2[C@@H]3CC=C4C[C@@H](O)CC[C@]4(C)[C@H]3CC[C@@]21C [20(R)-OHC]

Effect on Hh pathway activity (Gli1 mRNA) (wild-type mSmo): activated
Ciliary localization of mSmo (mSmo): accumulate in cilia
Activation of Hh signaling (in words) (mSmoD99A): robust activation
Compound: CNC1CCC(N(Cc2cccc(-c3ccncc3)c2)C(=O)c2sc3ccccc3c2Cl)CC1 (stereo not shown) [SAG]
Recruitment of endogenous Smo to cilia [3]: strongly recruit
Effect on Hh pathway activity (Gli1 mRNA) (mSmoΔCRD [4]): activated
Ciliary localization of mSmoΔCRD (mSmoΔCRD [5]): accumulate in cilia

Effect on Hh pathway activity (Gli1 mRNA) (wild-type mSmo): inhibited
Ciliary localization of mSmo (mSmo): reduced
Compound: Cc1nn(-c2ccccc2)c(C)c1/C=N/N1CCN(Cc2ccccc2)CC1 [SANT1]
Effect on Hh pathway activity (Gli1 mRNA) (mSmoΔCRD [4]): inhibited
Ciliary localization of mSmoΔCRD (mSmoΔCRD [5]): reduced

Kd (XSmoCRD): 1.36 µM
Kd (XSmo ectodomain [6]): 1.4 µM
Compound: BODIPY-22-azacholesterol [BODIPY-22-NHC]

IC50 (XSmoG84S ectodomain [2]): 5.5 µM
Compound: CCCCC[C@@](C)(O)[C@H]1CC[C@H]2[C@@H]3CC=C4C[C@@H](O)CC[C@]4(C)[C@H]3CC[C@@]21C [20(R)-OHC-Pent]

Activation of Hh signaling (in words) (mSmoG115S): activate
Activation of Hh signaling (in words) (mSmoG115S/E164L): activate
Synergy with Shh (wild-type mSmo; Smo-null cells rescued with wild type mSmo, sterols 5 μM as MCD complexes): synergizes
Rescue of mSmo activation by Shh after sterol depletion (wild-type mSmo; add-back 100 μM MCD complex): rescues
Activation of Hh signaling (in words) (wild-type mSmo): activate
Activation of Hh signaling (in words) (wild-type mSmo; listed as Cholesterol): activates Hh signaling
IC50 (XSmo ectodomain [7]): 2.4 µM
Melting temperature (Tm) of XSmo ectodomain (XSmo ectodomain [8]): 65.3 °C
Activation of Hh signaling (in words) (mSmoD99A): defective
Activation of Hh signaling (in words) (mSmoG115F): responds
Compound: CC(C)CCC[C@@H](C)[C@H]1CC[C@H]2[C@@H]3CC=C4C[C@@H](O)CC[C@]4(C)[C@H]3CC[C@]12C [cholesterol]
Rescue of Smo recruitment to cilia in response to Shh [3]: rescued
Synergy with Shh [1]: synergizes

Kd (XSmoCRD): 0.225 µM
Kd (XSmo ectodomain [6]): 0.138 µM
Compound: BODIPY-20(S)-hydroxycholesterol [BODIPY-20(S)-OHC]

The next lines start with the compound.

Compound: C[C@H](CCCC(C)(C)F)[C@H]1CC[C@H]2[C@@H]3CC=C4C[C@@H](O)CC[C@]4(C)[C@H]3CC[C@]12C [25F-cholesterol, 25-fluorocholesterol]
Rescue of Smo recruitment to cilia in response to Shh [3]: rescued

Compound: CC(C)CCC[C@@H](C)[C@H]1CC[C@H]2[C@@H]3CC[C@H]4C[C@@H](O)CC[C@]4(C)[C@H]3CC[C@]12C [cholestanol]
Activation of Hh signaling (in words) (wild-type mSmo): inactive
Binding to XSmo ectodomain (in words) (XSmo ectodomain [7]; competition of BODIPY-cyclopamine): inactive; also recorded: does not bind
Melting temperature (Tm) of XSmo ectodomain (XSmo ectodomain [8]): 62.9 °C

Compound: CC1=C2C[C@H]3[C@@H](CC=C4C[C@@H](O)CC[C@@]43C)[C@@H]2CC[C@]12O[C@@H]1C[C@H](C)CN[C@H]1[C@H]2C [cyclopamine]
IC50 (XSmo ectodomain [7]): 4.5 µM
Melting temperature (Tm) of XSmo ectodomain (XSmo ectodomain [8]): 66.6 °C

Compound: C[C@H](CCCC(F)(C(F)(F)F)C(F)(F)F)[C@H]1CC[C@H]2[C@@H]3CC=C4C[C@@H](O)CC[C@]4(C)[C@H]3CC[C@]12C [F7-cholesterol]
Rescue of Smo recruitment to cilia in response to Shh [3]: rescued

Compound: CC(C)CCC[C@@H](C)[C@H]1CC[C@H]2[C@@H]3C(O)C=C4C[C@@H](O)CC[C@]4(C)[C@H]3CC[C@]12C (stereo partly shown) [7-hydroxycholesterol]
Recruitment of endogenous Smo to cilia [3]: inactive

Compound: CC(C)CCC[C@](C)(O)[C@H]1CC[C@H]2[C@@H]3CC=C4C[C@@H](O)CC[C@]4(C)[C@H]3CC[C@@]21C [20(S)-OHC, 20(S)-hydroxycholesterol]
IC50 (XSmo ectodomain [7]): 1.8 µM
Melting temperature (Tm) of XSmo ectodomain (XSmo ectodomain [8]): 66.5 °C

Compound: CC1=C2CC3C(CC=C4C[C@@H](O)CCC43C)C2CCC12O[C@@H]1CC(C)CN(CCNC(=O)CCCCCNC(=O)CCC3=[N+]4C(=Cc5c(C)cc(C)n5[B-]4(F)F)C=C3)C1C2C (stereo partly shown) [BODIPY-cyclopamine]
Kd (XSmoCRD): 0.389 µM
Kd (XSmoG84S ectodomain [9]): 0.621 µM
Binding to mSmoD477G/E522K in cells (fluorescence microscopy) (mSmoD477G/E522K): does not bind
Kd (XSmo ectodomain [6]): 0.434 µM
